From ChEMBL document CHEMBL3352527, “Phosphorus-nitrogen compounds. Part 29. Syntheses, crystal structures, spectroscopic and stereogenic properties, electrochemical investigations, antituberculosis, antimicrobial and cytotoxic activities and DNA interactions of ansa-spiro-ansa cyclotetraphosphazenes” (2014)
Calls of active or inactive are those of the source. No cut-off for these calls is given here.

Tests used:
[1] = tested on: Bacillus cereus; experiment: Antimicrobial activity against Bacillus cereus NRRL-B-3711 after 18 hrs by agar well diffusion assay; format: functional
In short: (§1)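 Bacteria were grown to exponential phase in nutrient broth at 37 °C for 18 h and adjusted to 10^8 cfu/mL against McFarland density. The culture suspension was mixed into the medium and poured into plates with 6.0 mm wells. Each well received 50 of the compound solution in DMSO. Inhibition zone diameter was read in mm; the value is the mean of three experiments.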

[2] = tested on: Bacillus spizizenii; experiment: Antimicrobial activity against Bacillus subtilis ATCC 6633 after 18 hrs by agar well diffusion assay; format: functional; in short: as §1
[3] = tested on: Escherichia coli; experiment: Antimicrobial activity against Escherichia coli ATCC 25922 after 18 hrs by agar well diffusion assay; format: functional; in short: as §1
[4] = tested on: Escherichia coli; experiment: Binding affinity to Escherichia coli pBR322 plasmid DNA assessed as retardation of electrophoretic migration of supercoiled form I DNA at 312 to 5000 uM after 24 hrs by agarose gel electrophoresis
In short: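 pBR322 plasmid DNA was incubated with the compounds at 37 °C for 24 h in the dark. Mixtures were run on a 1% agarose gel in TAE buffer (pH 8.0) for 3 h at 60 V. Mobility of supercoiled form I and nicked form II DNA was compared with untreated plasmid.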

[5] = tested on: MCF7; experiment: Cytotoxicity against human MCF7 cells assessed as reduction in cell viability at 1 mg/ml after 24 hrs by MTT assay; format: functional
In short: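 Cells were exposed to compounds for 24 h, then to MTT for 4 h. Formazan was dissolved in DMSO and absorbance read at 540 nm. Relative viability (%) was determined, with cisplatin as positive control.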

[6] = tested on: Bacillus spizizenii; experiment: Antimicrobial activity against Bacillus subtilis ATCC 6633 at 2500 uM after 18 hrs by agar well diffusion assay; format: functional; conditions: ATCC 6633, 18 h, read-out: DIZ; in short: as §1
[7] = tested on: Escherichia coli; experiment: Antimicrobial activity against Escherichia coli ATCC 25922 at 10 ug after 18 hrs by agar well diffusion assay; format: functional; conditions: ATCC 25922, 18 h, read-out: DIZ
In short: (§2)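 Agar-well diffusion with ampicillin and chloramphenicol as reference antibacterials. Bacteria were grown to exponential phase in nutrient broth at 37 °C for 18 h and adjusted to 10^8 cfu/mL against McFarland density. The suspension was mixed into medium and poured into plates, and 6.0 mm wells were cut. After incubation, inhibition zone diameter was read in mm. Values are the mean of three experiments.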

[8] = tested on: Bacillus cereus; experiment: Antimicrobial activity against Bacillus cereus NRRL-B-3711 at 10 ug after 18 hrs by agar well diffusion assay; format: functional; conditions: NRRL-B-3711, 18 h, read-out: DIZ; in short: as §2
[9] = tested on: Pseudomonas aeruginosa; experiment: Antimicrobial activity against Pseudomonas aeruginosa ATCC 27853 at 10 ug after 18 hrs by agar well diffusion assay; format: functional; conditions: ATCC 27853, 18 h, read-out: DIZ; in short: as §2
[10] = tested on: Bacillus spizizenii; experiment: Antimicrobial activity against Bacillus subtilis ATCC 6633 at 10 ug after 18 hrs by agar well diffusion assay; format: functional; conditions: ATCC 6633, 18 h, read-out: DIZ; in short: as §2
[11] = tested on: Staphylococcus aureus; experiment: Antimicrobial activity against Staphylococcus aureus ATCC 25923 at 10 ug after 18 hrs by agar well diffusion assay; format: functional; conditions: ATCC 25923, 18 h, read-out: DIZ; in short: as §2
[12] = tested on: Escherichia coli; experiment: Antimicrobial activity against Escherichia coli ATCC 35218 at 10 ug after 18 hrs by agar well diffusion assay; format: functional, organism-based
[13] = tested on: Escherichia coli; experiment: Antimicrobial activity against Escherichia coli ATCC 35218 at 30 ug after 18 hrs by agar well diffusion assay; format: functional; conditions: ATCC 35218, 18 h, read-out: DIZ; in short: as §2
[14] = tested on: Escherichia coli; experiment: Antimicrobial activity against Escherichia coli ATCC 25922 at 30 ug after 18 hrs by agar well diffusion assay; format: functional; conditions: ATCC 25922, 18 h, read-out: DIZ; in short: as §2
[15] = tested on: Bacillus spizizenii; experiment: Antimicrobial activity against Bacillus subtilis ATCC 6633 at 30 ug after 18 hrs by agar well diffusion assay; format: functional; conditions: ATCC 6633, 18 h, read-out: DIZ; in short: as §2
[16] = tested on: Staphylococcus aureus; experiment: Antimicrobial activity against Staphylococcus aureus ATCC 25923 at 30 ug after 18 hrs by agar well diffusion assay; format: functional; conditions: ATCC 25923, 18 h, read-out: DIZ; in short: as §2
[17] = tested on: Pseudomonas aeruginosa; experiment: Antimicrobial activity against Pseudomonas aeruginosa ATCC 27853 at 30 ug after 18 hrs by agar well diffusion assay; format: functional; conditions: ATCC 27853, 18 h, read-out: DIZ; in short: as §2
[18] = tested on: Bacillus cereus; experiment: Antimicrobial activity against Bacillus cereus NRRL-B-3711 at 30 ug after 18 hrs by agar well diffusion assay; format: functional; conditions: NRRL-B-3711, 18 h, read-out: DIZ; in short: as §2
[19] = tested on: Candida tropicalis; experiment: Antimicrobial activity against Candida tropicalis ATCC 13803 at 50 ug after 18 hrs by agar well diffusion assay; format: functional; conditions: ATCC 13803, 18 h, read-out: DIZ
[20] = tested on: Candida albicans; experiment: Antimicrobial activity against Candida albicans ATCC 10231 at 50 ug after 18 hrs by agar well diffusion assay; format: functional; conditions: ATCC 10231, 18 h, read-out: DIZ

For `C1CC2(CCN1)OCCO2`, which “diameter of the inhibition zone (DIZ)” value [1] is on record?
Its value is 13 mm.

And the “diameter of the inhibition zone (DIZ)” value [2]?
The value was 12 mm.

What about the “diameter of the inhibition zone (DIZ)” value [3] of the same compound?
The value was 11 mm.

What does the source list for `[K+].[K+].[O-]c1ccccc1CNCCCNCc1ccccc1[O-]`?
diameter of the inhibition zone (DIZ) [1]: 11 mm; diameter of the inhibition zone (DIZ) [3]: 10.3 mm

Which results are given for `Cl[P@@]12=NP34=N[P@](Cl)(=NP(N5CCCCC5)(N5CCCCC5)=N1)Oc1ccccc1CN3CCN4Cc1ccccc1O2` (mixture of isomers)?
Activity [4]: Active; Activity [5]: 40%

Which Activity [5] does the source give for `Cl[P@@]12=NP34=N[P@](Cl)(=NP(N5CCC6(CC5)OCCO6)(N5CCC6(CC5)OCCO6)=N1)Oc1ccccc1CN3CCCN4Cc1ccccc1O2` (mixture of isomers) here?
Its Activity is “inactive”.

How did the Activity [4] turn out when `ClP12=NP34=N[P@](Cl)(=NP(N5CCCCC5)(N5CCCCC5)=N1)Oc1ccccc1CN3CCCN4Cc1ccccc1O2` (single isomer, unassigned) was run?
The Activity was “Active”.

What about the Activity [5] of the same compound?
The Activity was 40%.

What about the zone of inhibition at 2500 µM [6] of the same compound?
Its zone of inhibition at 2500 µM is 9 mm.

Which Activity [5] does the source give for `ClP12=NP34=NP(Cl)(=NP(N5CCC6(CC5)OCCO6)(N5CCC6(CC5)OCCO6)=N1)Oc1ccccc1CN3CCCN4Cc1ccccc1O2` (single isomer, unassigned) here?
The Activity was “inactive”.

What about the zone of inhibition at 2500 µM [6] of the same compound?
The zone of inhibition at 2500 µM was 7 mm.

How did the Activity [5] turn out when `ClP12=NP(N3CCC4(CC3)OCCO4)(N3CCC4(CC3)OCCO4)=N[P@@]3(Cl)=N[P@]4(=N1)N(CCN4Cc1ccccc1O3)Cc1ccccc1O2` (single isomer, unassigned) was run?
The Activity was “inactive”.

With `ClP12=NP34=N[P@](Cl)(=NP(N5CCC6(CC5)OCCO6)(N5CCC6(CC5)OCCO6)=N1)Oc1ccccc1CN3CCN4Cc1ccccc1O2` (single isomer, unassigned) as the compound, how does the Activity [5] read?
Its Activity is “inactive”.

`CC1(C)S[C@@H]2[C@H](NC(=O)[C@H](N)c3ccccc3)C(=O)N2[C@H]1C(=O)O` [AMPICILLIN] was tested. Which zone of inhibition at 10 µg/disc [7] did it give?
The zone of inhibition at 10 µg/disc was 20.3 mm.

And the zone of inhibition at 10 µg/disc [8]?
The zone of inhibition at 10 µg/disc was 10 mm.

What about the zone of inhibition at 10 µg/disc [9] of the same compound?
Its zone of inhibition at 10 µg/disc is 28 mm.

And the zone of inhibition at 10 µg/disc [10]?
The zone of inhibition at 10 µg/disc was 30.3 mm.

What about the zone of inhibition at 10 µg/disc [11] of the same compound?
Its zone of inhibition at 10 µg/disc is 35 mm.

And the “diameter of the inhibition zone (DIZ)” value [12]?
The value was “inactive”.

With `O=C(N[C@H](CO)[C@H](O)c1ccc([N+](=O)[O-])cc1)C(Cl)Cl` [CHLORAMPHENICOL] as the compound, how does the zone of inhibition at 30 µg/disc [13] read?
The zone of inhibition at 30 µg/disc was 10.5 mm.

What about the zone of inhibition at 30 µg/disc [14] of the same compound?
Its zone of inhibition at 30 µg/disc is 26.6 mm.

What about the zone of inhibition at 30 µg/disc [15] of the same compound?
Its zone of inhibition at 30 µg/disc is 31 mm.

And the zone of inhibition at 30 µg/disc [16]?
The zone of inhibition at 30 µg/disc was 29.6 mm.

What about the zone of inhibition at 30 µg/disc [17] of the same compound?
Its zone of inhibition at 30 µg/disc is 21.9 mm.

And the zone of inhibition at 30 µg/disc [18]?
Its zone of inhibition at 30 µg/disc is 23.4 mm.

For `CC(=O)N1CCN(c2ccc(OCC3COC(Cn4ccnc4)(c4ccc(Cl)cc4Cl)O3)cc2)CC1` (stereo unspecified) [KETOCONAZOLE], which zone of inhibition at 50 µg/disc [19] is on record?
The zone of inhibition at 50 µg/disc was 29 mm.

And the zone of inhibition at 50 µg/disc [20]?
The zone of inhibition at 50 µg/disc was 30 mm.

Which results are given for `C1CCNCC1` [PIPERIDINE]?
diameter of the inhibition zone (DIZ) [1]: 13 mm; diameter of the inhibition zone (DIZ) [3]: 11 mm
